The list is not random: actives were taken first. Their share in the collection is about 9.3%.
hDAT+cocaine = changed human dopamine transporter uptake under cocaine IC80 | LLC-PK1 hDAT cells, [14C]-dopamine uptake with cocaine IC80; actives deviate in either direction | AID 449768 | 1.3% of 110,000 active | Q01959 | B-score at 10 µM;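 active means Z score or B-score, a plate-position-corrected score, falls beyond the plate's 99.7% confidence bounds, in either direction; inactive means both scores lie inside the 99.7% bounds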
Target sequence (Q01959 whole entry, looked up): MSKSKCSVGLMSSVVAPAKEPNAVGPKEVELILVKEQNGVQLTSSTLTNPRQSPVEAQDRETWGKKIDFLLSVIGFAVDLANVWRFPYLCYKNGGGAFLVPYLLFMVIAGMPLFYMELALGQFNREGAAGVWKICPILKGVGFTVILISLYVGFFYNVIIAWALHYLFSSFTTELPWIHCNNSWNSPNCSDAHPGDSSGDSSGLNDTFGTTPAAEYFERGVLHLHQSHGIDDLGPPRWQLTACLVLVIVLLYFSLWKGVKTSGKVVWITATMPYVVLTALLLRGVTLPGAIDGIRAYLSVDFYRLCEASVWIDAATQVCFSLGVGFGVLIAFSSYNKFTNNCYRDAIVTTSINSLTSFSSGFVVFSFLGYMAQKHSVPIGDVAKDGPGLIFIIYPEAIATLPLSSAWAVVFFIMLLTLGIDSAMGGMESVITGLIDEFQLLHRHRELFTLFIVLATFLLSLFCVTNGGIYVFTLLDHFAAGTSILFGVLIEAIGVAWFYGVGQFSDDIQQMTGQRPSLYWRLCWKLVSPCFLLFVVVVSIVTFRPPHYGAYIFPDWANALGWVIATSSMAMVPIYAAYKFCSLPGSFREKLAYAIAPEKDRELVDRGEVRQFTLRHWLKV
PostGolgi yeast = growth inhibition of a yeast mutant, post-Golgi transport screen. post-Golgi transport phenotypic cell assay. inhibition, % at 10 µM. 0.9% of 98,000 active. AID 739;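 further: yeast cells grown in 1536-well plates; yeast grown about 18 h at 30C before absorbance read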
D1 allo mod = D1 dopamine receptor (human) allosteric modulation; P21728; HEK293 D1, CRE-luciferase, dopamine EC30 potentiation; actives deviate in either direction; B-score at 10 µM; 5.9% of 58,000 active; AID 641;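 active means luminescence count or its row- and column-corrected plate score outside the 99.7% band of the plate's sample wells, on either side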
Ecoli WT expand = growth inhibitors of E. coli BW25113 wild type. AID 710. growth inhibition, % at 100 µM. 0.15% of 98,000 active. OD600 absorbance;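 active means growth inhibition above about 50% at one test dose, limit read from the data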;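 further: growth measured after 20 h incubation at 37 °C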
Ecoli tolC = blocks growth of E. coli BW25113 tolC mutant. 2.2% of 65,000 active. AID 573. OD615. growth inhibition, % at 10 µM (by protocol);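 active means growth inhibition at or above a cutoff equal to the mean over every tested compound plus 3 SD, cut at about 60% in these data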;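 further: growth measured after 20 h incubation at 37 °C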
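Assay system: tolC-deleted E. coli BW25113. Medium: kanamycin-containing LB broth (50 µg/mL). Dosing: 10 µM final, single dose. Timing: bacterial growth with compound for 20 h at 37 °C. Detection: A615 absorbance measurement. Read-out basis: growth inhibition in percent.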
PostGolgi ctrl = growth of the yeast control strain, post-Golgi counter-screen. inhibition, % at 10 µM. 5% of 98,000 active. efflux-deficient yeast background strain, growth absorbance A615, 16 h
D1 mod confirm = D1 receptor (human) allosteric modulation, confirmed | 88% of 2,200 active | HEK293 D1 CRE-luciferase, dopamine EC30 potentiation; hits give high values | AID 642 | shares compounds with D1 allo mod | luminescence at 10 µM;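 active means luminescence in either of two replicates above the same-plate mean plus 3 SD of the low-dose dopamine control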
D1 ag no DA = activates D1 CRE-luciferase signal without dopamine present; HEK293 D1 CRE-luciferase, luminescence, no dopamine; hits give high values; shares compounds with D1 allo mod; luminescence at 10 µM; 0.8% of 1,900 active; in the data active means luminescence above about 3900
Isoprot counter = counter-screen for D1 modulators: isoproterenol response in HEK293 cells. shares compounds with D1 allo mod. HEK293 D1 CRE-luciferase, isoproterenol EC30 counter-screen. calls only at 10 µM. 63% of 2,200 active. AID 647;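 active means luminescence in either replicate above plate mean of wells with a partly effective reference agonist dose plus 3 SD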;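 further: isoproterenol raises cAMP through native beta-adrenoceptor Gs so signal bypasses D1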
A number is an active result. Unless noted, no stated cut-off is given here; in the data, active means inhibition above about 30%; inactive means the rest.

Results for CCCCn1c(O)c(C(C)=NCc2ccc(F)cc2)c(=O)[nH]c1=O ?
hDAT+cocaine: inactive; PostGolgi yeast: inactive; D1 allo mod: 4; Ecoli WT expand: inactive; Ecoli tolC: inactive; PostGolgi ctrl: inactive; D1 mod confirm: 10964; D1 ag no DA: inactive; Isoprot counter: inactive

How did CCCCn1c(O)c(C(C)=NCCCN(C)C)c(=O)[nH]c1=O do in these assays?
hDAT+cocaine: inactive; PostGolgi yeast: inactive; D1 allo mod: inactive; Ecoli WT expand: inactive; Ecoli tolC: inactive; PostGolgi ctrl: inactive

What do the screens show for `C=CCn1c(O)c(C(C)=NCc2cccnc2)c(=O)[nH]c1=O`?
hDAT+cocaine: inactive; PostGolgi yeast: inactive; D1 allo mod: inactive; Ecoli WT expand: inactive; Ecoli tolC: inactive; PostGolgi ctrl: inactive

Results for NCCc1ccc(O)cc1 ?
hDAT+cocaine: inactive; PostGolgi yeast: inactive; D1 allo mod: 5.1; Ecoli WT expand: inactive; Ecoli tolC: inactive; PostGolgi ctrl: inactive; D1 mod confirm: 7676; D1 ag no DA: 17832; Isoprot counter: active

How did CCOC(=O)c1c(C)n(Cc2ccc3c(c2)OCO3)c2ccc(O)cc12 do in these assays?
hDAT+cocaine: inactive; PostGolgi yeast: inactive; Ecoli WT expand: inactive; PostGolgi ctrl: inactive

What do the screens show for `CCC(=NCc1ccco1)c1c(O)[nH]c(=O)[nH]c1=O`?
hDAT+cocaine: inactive; PostGolgi yeast: inactive; D1 allo mod: 8.6; Ecoli WT expand: inactive; Ecoli tolC: inactive; PostGolgi ctrl: inactive; D1 mod confirm: 16800; Isoprot counter: active

How did CC(C)=CCOc1c2occc2cc2ccc(=O)oc12 do in these assays?
hDAT+cocaine: inactive

How did CC1(C)CN=C(Nc2ccc(F)c(F)c2)S1 do in these assays?
hDAT+cocaine: inactive; PostGolgi yeast: inactive; D1 allo mod: 12; Ecoli WT expand: inactive; Ecoli tolC: inactive; PostGolgi ctrl: inactive; D1 mod confirm: 25280; D1 ag no DA: inactive; Isoprot counter: active

What do the screens show for `CN(C)CCOC(=O)c1cn(Cc2ccccc2)c2ccccc12`?
hDAT+cocaine: inactive; PostGolgi yeast: inactive; Ecoli WT expand: inactive; Ecoli tolC: inactive; PostGolgi ctrl: inactive

What do the screens show for `CCOC(=O)c1c(C)n(Cc2ccccc2)c2ccc(OCC(O)CN3C(=O)CNC3=O)cc12` (configuration not stated)?
hDAT+cocaine: inactive; PostGolgi yeast: inactive; D1 allo mod: 10; Ecoli WT expand: inactive; Ecoli tolC: inactive; PostGolgi ctrl: inactive; D1 mod confirm: 22384; D1 ag no DA: inactive; Isoprot counter: active

Results for O=P(C(c1ccc2c(c1)OCO2)N1CCOCC1)(N1CCOCC1)N1CCOCC1 (configuration not stated) ?
hDAT+cocaine: inactive; PostGolgi yeast: inactive; D1 allo mod: inactive; Ecoli WT expand: inactive; Ecoli tolC: inactive; PostGolgi ctrl: inactive

What do the screens show for `Cc1ccc(CN2CC3CC(C2)c2cccc(=O)n2C3)cc1` (configuration not stated)?
hDAT+cocaine: inactive; PostGolgi yeast: inactive; D1 allo mod: 3.3; Ecoli WT expand: inactive; Ecoli tolC: inactive; PostGolgi ctrl: inactive; D1 mod confirm: inactive; D1 ag no DA: inactive; Isoprot counter: inactive

Results for C=CCn1c(O)c(C(C)=NCc2cc(OC)cc(OC)c2)c(=O)[nH]c1=O ?
hDAT+cocaine: inactive; PostGolgi yeast: inactive; D1 allo mod: 3.2; Ecoli WT expand: inactive; Ecoli tolC: inactive; PostGolgi ctrl: inactive; D1 mod confirm: 9872; D1 ag no DA: inactive; Isoprot counter: active

What do the screens show for `C=C(C)CN1CC[C@]23c4c5ccc(O)c4O[C@H]2c2[nH]c4ccccc4c2C[C@@]3(O)C1C5`?
hDAT+cocaine: inactive

What do the screens show for `O=c1cccc2n1CC1CC2CN(Cc2c(Cl)cccc2Cl)C1` (configuration not stated)?
hDAT+cocaine: inactive; PostGolgi yeast: inactive; D1 allo mod: inactive; Ecoli WT expand: inactive; Ecoli tolC: inactive; PostGolgi ctrl: inactive

What do the screens show for `O=C(CCCOc1ccc(Cl)cc1Cl)N1CCC2(CC1)OCCO2`?
hDAT+cocaine: inactive; PostGolgi yeast: inactive; D1 allo mod: 6.6; Ecoli WT expand: inactive; Ecoli tolC: inactive; PostGolgi ctrl: inactive; D1 mod confirm: 8848; D1 ag no DA: inactive; Isoprot counter: active

How did O=C1NC(=S)NC(=O)C12C(c1ccc(F)cc1)NC(=S)NC2c1ccc(F)cc1 (configuration not stated) do in these assays?
hDAT+cocaine: inactive; PostGolgi yeast: inactive; Ecoli WT expand: inactive; PostGolgi ctrl: inactive

How did O=C(c1cnn2c(C(F)(F)F)cc(-c3ccccc3)nc12)N1CCC2(CC1)OCCO2 do in these assays?
hDAT+cocaine: inactive; PostGolgi yeast: inactive; Ecoli WT expand: inactive; PostGolgi ctrl: inactive

How did COC(=O)N(c1ccccc1)P1(=S)OCCO1 do in these assays?
hDAT+cocaine: inactive; PostGolgi yeast: inactive; D1 allo mod: 5.3; Ecoli WT expand: inactive; Ecoli tolC: inactive; PostGolgi ctrl: inactive; D1 mod confirm: 11592; D1 ag no DA: inactive; Isoprot counter: active

How did COc1cccc(-c2cc(C(F)(F)F)n3nc(C(=O)N4CCC5(CC4)OCCO5)cc3n2)c1 do in these assays?
hDAT+cocaine: inactive; PostGolgi yeast: inactive; D1 allo mod: 2.4; Ecoli WT expand: inactive; Ecoli tolC: inactive; PostGolgi ctrl: inactive; D1 mod confirm: 9588; Isoprot counter: inactive

What do the screens show for `Cc1ccc(C(=O)n2cc(CCN3CCS(=O)(=O)CC3)c3ccccc32)cc1`?
hDAT+cocaine: inactive; PostGolgi yeast: inactive; Ecoli WT expand: inactive; PostGolgi ctrl: inactive

Results for CCOC(=O)N(c1ccccc1)P1(=S)OCCO1 ?
hDAT+cocaine: inactive; PostGolgi yeast: inactive; D1 allo mod: 7.4; Ecoli WT expand: inactive; Ecoli tolC: inactive; PostGolgi ctrl: inactive; D1 mod confirm: 19704; D1 ag no DA: inactive; Isoprot counter: active

How did COc1ccc2c(c1OC)C(=O)OC2c1c(O)n(C2CCCCC2)c(=O)[nH]c1=O (configuration not stated) do in these assays?
hDAT+cocaine: inactive; PostGolgi yeast: inactive; Ecoli WT expand: inactive; Ecoli tolC: inactive; PostGolgi ctrl: inactive

Results for CCOC(=O)N(c1ccccc1)P1(=S)OCC(C)O1 (configuration not stated) ?
hDAT+cocaine: inactive; PostGolgi yeast: inactive; Ecoli WT expand: inactive; Ecoli tolC: inactive; PostGolgi ctrl: inactive

How did COCCNC(=O)c1c(NC(=O)c2ccco2)n(Cc2ccccc2)c2nc3ccccc3nc12 do in these assays?
hDAT+cocaine: inactive; PostGolgi yeast: inactive; D1 allo mod: 4.3; Ecoli WT expand: inactive; Ecoli tolC: inactive; PostGolgi ctrl: inactive; D1 mod confirm: 10288; D1 ag no DA: inactive; Isoprot counter: inactive

How did CCCCn1c(O)c(C(CC)=NCCc2ccccc2)c(=O)[nH]c1=O do in these assays?
hDAT+cocaine: inactive; PostGolgi yeast: inactive; D1 allo mod: 6.3; Ecoli WT expand: inactive; Ecoli tolC: 99; PostGolgi ctrl: 55; D1 mod confirm: 8912; D1 ag no DA: inactive; Isoprot counter: active

What do the screens show for `CCC1C2Cn3c(nc4ccccc43)C1N(C)O2` (configuration not stated)?
hDAT+cocaine: inactive
